According to ChEMBL document CHEMBL5058577, “EUbOPEN Chemogenomics Library 2 (Multiplex)” (2022):

Tested on: Fibroblast
Assay: Multiplex assay against human fibroblast
Type: toxicity, cell-based
How it was run: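 At seeding, live cells were stained with Hoechst33342, BioTracker Green Microtubule Cytoskeleton Dye, MitoTracker Red and Annexin V Alexa Fluor 680. After compound addition they were imaged on a CQ1 microscope at 37°C and 5% CO2, and CellPathfinder machine-learning gating sorted them into Hoechst high-intensity objects or normal cells, with normal cells further split into healthy, pyknosed or fragmented nuclei and pyknosed cells into mitotic or apoptotic. Tubulin, mitochondrial-mass and membrane-permeability phenotypes are given as per cents of cells with healthy nuclei.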

[1] = 12 h, 1 µM, compound concentration 1 uM, replicate 1
[2] = 12 h, 1 µM, compound concentration 1 uM, replicate 2
[3] = 12 h, 10 µM, compound concentration 10 uM, replicate 1
[4] = 12 h, 10 µM, compound concentration 10 uM, replicate 2
[5] = 24 h, 1 µM, compound concentration 1 uM, replicate 1
[6] = 24 h, 1 µM, compound concentration 1 uM, replicate 2
[7] = 24 h, 10 µM, compound concentration 10 uM, replicate 1
[8] = 24 h, 10 µM, compound concentration 10 uM, replicate 2
[9] = 48 h, 1 µM, compound concentration 1 uM, replicate 1
[10] = 48 h, 1 µM, compound concentration 1 uM, replicate 2
[11] = 48 h, 10 µM, compound concentration 10 uM, replicate 1
[12] = 48 h, 10 µM, compound concentration 10 uM, replicate 2

CC(C)(C)c1ccc(S(=O)(=O)Nc2ccc(Cl)cc2C(=O)c2cc[n+]([O-])cc2)cc1 [VERCIRNON]
Population Apoptotic (%) [1]: 63% | Population Fragmented Nuclei (%) [1]: 19% | Population Healthy Nuclei (%) [1]: 65% | Population Hoechst High Intensity Objects (%) [1]: 2% | Population Membrane Permeable-Phenotype (%) [1]: 1% | Population Mitochondria Different-Phenotype (%) [1]: 3% | Population Mitotic Cells (%) [1]: 36% | Population Normal (%) [1]: 97% | Population Pyknosed Nuclei (%) [1]: 15% | Population Tubulin-Different-Phenotype (%) [1]: 20% | Total Cell Count [1]: 148 | Population Apoptotic (%) [2]: 50% | Population Fragmented Nuclei (%) [2]: 27% | Population Healthy Nuclei (%) [2]: 46% | Population Hoechst High Intensity Objects (%) [2]: 7% | Population Membrane Permeable-Phenotype (%) [2]: 6% | Population Mitochondria Different-Phenotype (%) [2]: 1% | Population Mitotic Cells (%) [2]: 50% | Population Normal (%) [2]: 92% | Population Pyknosed Nuclei (%) [2]: 25% | Population Tubulin-Different-Phenotype (%) [2]: 41% | Total Cell Count [2]: 152 | Population Apoptotic (%) [3]: 59% | Population Fragmented Nuclei (%) [3]: 14% | Population Healthy Nuclei (%) [3]: 64% | Population Hoechst High Intensity Objects (%) [3]: 3% | Population Membrane Permeable-Phenotype (%) [3]: 3% | Population Mitochondria Different-Phenotype (%) [3]: 1% | Population Mitotic Cells (%) [3]: 40% | Population Normal (%) [3]: 96% | Population Pyknosed Nuclei (%) [3]: 21% | Population Tubulin-Different-Phenotype (%) [3]: 46% | Total Cell Count [3]: 107 | Population Apoptotic (%) [4]: 48% | Population Fragmented Nuclei (%) [4]: 30% | Population Healthy Nuclei (%) [4]: 44% | Population Hoechst High Intensity Objects (%) [4]: 5% | Population Membrane Permeable-Phenotype (%) [4]: 8% | Population Mitochondria Different-Phenotype (%) [4]: 10% | Population Mitotic Cells (%) [4]: 51% | Population Normal (%) [4]: 94% | Population Pyknosed Nuclei (%) [4]: 25% | Population Tubulin-Different-Phenotype (%) [4]: 66% | Total Cell Count [4]: 114 | Population Apoptotic (%) [5]: 55% | Population Fragmented Nuclei (%) [5]: 23% | Population Healthy Nuclei (%) [5]: 62% | Population Hoechst High Intensity Objects (%) [5]: 0% | Population Membrane Permeable-Phenotype (%) [5]: 4% | Population Mitochondria Different-Phenotype (%) [5]: 1% | Population Mitotic Cells (%) [5]: 45% | Population Normal (%) [5]: 99% | Population Pyknosed Nuclei (%) [5]: 14% | Population Tubulin-Different-Phenotype (%) [5]: 27% | Total Cell Count [5]: 141 | Population Apoptotic (%) [6]: 54% | Population Fragmented Nuclei (%) [6]: 25% | Population Healthy Nuclei (%) [6]: 57% | Population Hoechst High Intensity Objects (%) [6]: 7% | Population Membrane Permeable-Phenotype (%) [6]: 7% | Population Normal (%) [6]: 92% | Population Pyknosed Nuclei (%) [6]: 16% | Population Tubulin-Different-Phenotype (%) [6]: 40% | Total Cell Count [6]: 142 | Population Apoptotic (%) [7]: 66% | Population Fragmented Nuclei (%) [7]: 16% | Population Healthy Nuclei (%) [7]: 66% | Population Hoechst High Intensity Objects (%) [7]: 1% | Population Membrane Permeable-Phenotype (%) [7]: 4% | Population Mitochondria Different-Phenotype (%) [7]: 2% | Population Mitotic Cells (%) [7]: 33% | Population Normal (%) [7]: 98% | Population Pyknosed Nuclei (%) [7]: 16% | Population Tubulin-Different-Phenotype (%) [7]: 40% | Total Cell Count [7]: 114 | Population Apoptotic (%) [8]: 41% | Population Fragmented Nuclei (%) [8]: 32% | Population Healthy Nuclei (%) [8]: 42% | Population Hoechst High Intensity Objects (%) [8]: 0% | Population Membrane Permeable-Phenotype (%) [8]: 21% | Population Mitochondria Different-Phenotype (%) [8]: 9% | Population Mitotic Cells (%) [8]: 58% | Population Normal (%) [8]: 99% | Population Pyknosed Nuclei (%) [8]: 24% | Population Tubulin-Different-Phenotype (%) [8]: 82% | Total Cell Count [8]: 120 | Population Apoptotic (%) [9]: 61% | Population Fragmented Nuclei (%) [9]: 29% | Population Healthy Nuclei (%) [9]: 58% | Population Hoechst High Intensity Objects (%) [9]: 1% | Population Membrane Permeable-Phenotype (%) [9]: 1% | Population Mitochondria Different-Phenotype (%) [9]: 1% | Population Mitotic Cells (%) [9]: 38% | Population Normal (%) [9]: 98% | Population Pyknosed Nuclei (%) [9]: 12% | Population Tubulin-Different-Phenotype (%) [9]: 25% | Total Cell Count [9]: 151 | Population Apoptotic (%) [10]: 62% | Population Fragmented Nuclei (%) [10]: 32% | Population Healthy Nuclei (%) [10]: 55% | Population Hoechst High Intensity Objects (%) [10]: 6% | Population Membrane Permeable-Phenotype (%) [10]: 6% | Population Mitochondria Different-Phenotype (%) [10]: 9% | Population Mitotic Cells (%) [10]: 37% | Population Normal (%) [10]: 93% | Population Pyknosed Nuclei (%) [10]: 11% | Population Tubulin-Different-Phenotype (%) [10]: 37% | Total Cell Count [10]: 145 | Population Apoptotic (%) [11]: 62% | Population Fragmented Nuclei (%) [11]: 22% | Population Healthy Nuclei (%) [11]: 64% | Population Hoechst High Intensity Objects (%) [11]: 2% | Population Membrane Permeable-Phenotype (%) [11]: 1% | Population Mitochondria Different-Phenotype (%) [11]: 0% | Population Mitotic Cells (%) [11]: 37% | Population Normal (%) [11]: 97% | Population Pyknosed Nuclei (%) [11]: 13% | Population Tubulin-Different-Phenotype (%) [11]: 38% | Total Cell Count [11]: 120 | Population Apoptotic (%) [12]: 46% | Population Fragmented Nuclei (%) [12]: 42% | Population Healthy Nuclei (%) [12]: 46% | Population Hoechst High Intensity Objects (%) [12]: 4% | Population Membrane Permeable-Phenotype (%) [12]: 16% | Population Mitochondria Different-Phenotype (%) [12]: 12% | Population Mitotic Cells (%) [12]: 53% | Population Normal (%) [12]: 95% | Population Pyknosed Nuclei (%) [12]: 11% | Population Tubulin-Different-Phenotype (%) [12]: 72% | Total Cell Count [12]: 122
